Laboratory results as given in ChEMBL document CHEMBL2311435, “Development of 18F-labeled picolinamide probes for PET imaging of malignant melanoma” (J Med Chem, 2013).

Assays:
[1] = test system: Nucleic Acid; test: Ratio of drug uptake in tumor to lungs of C57BL/6 mouse xenografted with mouse B16F10 cells at 3.7 MBq, iv after 2 hrs by gamma-scintillation counting analysis; format: ADME, organism-based, B16-F10; conditions: in vivo
Method in brief: (§1)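 Same subcutaneous B16F10 model and tail-vein dose of about 3.7 MBq (100 μCi), n = 4 per group. Dissection at 1 or 2 h p.i. Gamma-counter %ID/g of tumor divided by that of blood, lung, liver or muscle, given as mean ± SD.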

[2] = test system: Nucleic Acid; test: Ratio of drug uptake in tumor to lungs of C57BL/6 mouse xenografted with mouse B16F10 cells at 3.7 MBq, iv after 1 hr by gamma-scintillation counting analysis; format: ADME, organism-based, B16-F10; conditions: in vivo; method in brief: as §1
[3] = test system: Bone; test: Biodistribution in bone of C57BL/6 mouse xenografted with mouse B16F10 cells at 3.7 MBq, iv after 1 hr by gamma-scintillation counting analysis; format: ADME, organism-based, Bone element, B16-F10; conditions: in vivo
Method in brief: (§2)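 1.0 × 10^6 B16F10 cells in PBS injected subcutaneously into the right shoulder of C57BL/6 mice, grown to 0.5 cm (~10 day). Tail-vein injection of about 3.7 MBq (100 μCi) 18F probe in PBS (0.1 M, pH 7.4). Killed at 1.0 or 2.0 h p.i. (n = 4 per group). Tissues excised, weighed and gamma-counted; uptake expressed as %ID/g, mean ± SD.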

[4] = test system: Zone of skin; test: Biodistribution in skin of C57BL/6 mouse xenografted with mouse B16F10 cells at 3.7 MBq, iv after 2 hrs by gamma-scintillation counting analysis; format: ADME, organism-based, B16-F10; conditions: in vivo; method in brief: as §2
[5] = test system: Muscle tissue; test: Biodistribution in muscle of C57BL/6 mouse xenografted with mouse B16F10 cells at 3.7 MBq, iv after 1 hr by gamma-scintillation counting analysis; format: ADME, organism-based, B16-F10; conditions: in vivo; method in brief: as §2
[6] = test system: Pancreas; test: Biodistribution in pancreas of C57BL/6 mouse xenografted with mouse B16F10 cells at 3.7 MBq, iv after 1 hr by gamma-scintillation counting analysis; format: ADME, organism-based, B16-F10; conditions: in vivo; method in brief: as §2
[7] = test system: Mus musculus; test: Biodistribution in lungs of C57BL/6 mouse xenografted with mouse B16F10 cells at 3.7 MBq, iv after 2 hrs by gamma-scintillation counting analysis; format: ADME, organism-based, Lung, B16-F10; conditions: in vivo; method in brief: as §2
[8] = test system: Stomach; test: Biodistribution in stomach of C57BL/6 mouse xenografted with mouse B16F10 cells at 3.7 MBq, iv after 2 hrs by gamma-scintillation counting analysis; format: ADME, organism-based, B16-F10; conditions: in vivo; method in brief: as §2
[9] = test system: Kidney; test: Biodistribution in kidney of C57BL/6 mouse xenografted with mouse B16F10 cells at 3.7 MBq, iv after 2 hrs by gamma-scintillation counting analysis; format: ADME, organism-based, B16-F10; conditions: in vivo; method in brief: as §2
[10] = test system: Liver; test: Biodistribution in liver of C57BL/6 mouse xenografted with mouse B16F10 cells at 3.7 MBq, iv after 2 hrs by gamma-scintillation counting analysis; format: ADME, organism-based, B16-F10; conditions: in vivo; method in brief: as §2
[11] = test system: Blood; test: Biodistribution in blood of C57BL/6 mouse xenografted with mouse B16F10 cells at 3.7 MBq, iv after 1 hr by gamma-scintillation counting analysis; format: ADME, organism-based, B16-F10; conditions: in vivo; method in brief: as §2
[12] = test system: Kidney; test: Biodistribution in kidney of C57BL/6 mouse xenografted with mouse B16F10 cells at 3.7 MBq, iv after 1 hr by gamma-scintillation counting analysis; format: ADME, organism-based, B16-F10; conditions: in vivo; method in brief: as §2
[13] = test system: Mus musculus; test: Biodistribution in tumor of C57BL/6 mouse xenografted with mouse B16F10 cells at 3.7 MBq, iv after 2 hrs by gamma-scintillation counting analysis; format: ADME, organism-based, Neoplasm, B16-F10; conditions: in vivo; method in brief: as §2
[14] = test system: Zone of skin; test: Biodistribution in skin of C57BL/6 mouse xenografted with mouse B16F10 cells at 3.7 MBq, iv after 1 hr by gamma-scintillation counting analysis; format: ADME, organism-based, B16-F10; conditions: in vivo; method in brief: as §2
[15] = test system: Spleen; test: Biodistribution in spleen of C57BL/6 mouse xenografted with mouse B16F10 cells at 3.7 MBq, iv after 2 hrs by gamma-scintillation counting analysis; format: ADME, organism-based, B16-F10; conditions: in vivo; method in brief: as §2
[16] = test system: Heart; test: Biodistribution in heart of C57BL/6 mouse xenografted with mouse B16F10 cells at 3.7 MBq, iv after 1 hr by gamma-scintillation counting analysis; format: ADME, organism-based, B16-F10; conditions: in vivo; method in brief: as §2
[17] = Drug uptake in tumor of C57BL/6 mouse xenografted with mouse B16F10 cells at 3.7 MBq, iv after 0.5 hrs by PET imaging analysis; format: ADME, organism-based, Neoplasm, B16-F10; conditions: in vivo
Method in brief: (§3)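 Static small-animal PET at 0.5, 1 and 2 h after tail-vein injection of ~3.7 MBq (100 μCi) into B16F10-bearing C57BL/6 mice (n = 4 per probe). Isoflurane anesthesia, 5% induction and 2% maintenance in O2. Decay-corrected images. ROI-derived %ID/g assumes 1 g/ml density, without attenuation correction. Mean ± SD.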

[18] = test system: Blood; test: Biodistribution in blood of C57BL/6 mouse xenografted with mouse B16F10 cells at 3.7 MBq, iv after 2 hrs by gamma-scintillation counting analysis; format: ADME, organism-based, B16-F10; conditions: in vivo; method in brief: as §2
[19] = test system: Bone; test: Biodistribution in bone of C57BL/6 mouse xenografted with mouse B16F10 cells at 3.7 MBq, iv after 2 hrs by gamma-scintillation counting analysis; format: ADME, organism-based, Bone element, B16-F10; conditions: in vivo; method in brief: as §2
[20] = test system: Mus musculus; test: Biodistribution in tumor of C57BL/6 mouse xenografted with mouse B16F10 cells at 3.7 MBq, iv after 1 hr by gamma-scintillation counting analysis; format: ADME, organism-based, Neoplasm, B16-F10; conditions: in vivo; method in brief: as §2
[21] = Drug uptake in tumor of C57BL/6 mouse xenografted with mouse B16F10 cells at 3.7 MBq, iv after 2 hrs by PET imaging analysis; format: ADME, organism-based, Neoplasm, B16-F10; conditions: in vivo; method in brief: as §3
[22] = test system: Nucleic Acid; test: Ratio of drug uptake in tumor to liver of C57BL/6 mouse xenografted with mouse B16F10 cells at 3.7 MBq, iv after 1 hr by gamma-scintillation counting analysis; format: ADME, organism-based, B16-F10; conditions: in vivo; method in brief: as §1
[23] = test system: Pancreas; test: Biodistribution in pancreas of C57BL/6 mouse xenografted with mouse B16F10 cells at 3.7 MBq, iv after 2 hrs by gamma-scintillation counting analysis; format: ADME, organism-based, B16-F10; conditions: in vivo; method in brief: as §2
[24] = test system: Mus musculus; test: Biodistribution in eye of C57BL/6 mouse xenografted with mouse B16F10 cells at 3.7 MBq, iv after 1 hr by gamma-scintillation counting analysis; format: ADME, organism-based, B16-F10; conditions: in vivo; method in brief: as §2
[25] = test system: Intestine; test: Biodistribution in intestine of C57BL/6 mouse xenografted with mouse B16F10 cells at 3.7 MBq, iv after 1 hr by gamma-scintillation counting analysis; format: ADME, organism-based, B16-F10; conditions: in vivo; method in brief: as §2
[26] = test system: Spleen; test: Biodistribution in spleen of C57BL/6 mouse xenografted with mouse B16F10 cells at 3.7 MBq, iv after 1 hr by gamma-scintillation counting analysis; format: ADME, organism-based, B16-F10; conditions: in vivo; method in brief: as §2
[27] = test system: Nucleic Acid; test: Ratio of drug uptake in tumor to blood of C57BL/6 mouse xenografted with mouse B16F10 cells at 3.7 MBq, iv after 2 hrs by gamma-scintillation counting analysis; format: ADME, organism-based, B16-F10; conditions: tumour; method in brief: as §1
[28] = test system: Nucleic Acid; test: Ratio of drug uptake in tumor to liver of C57BL/6 mouse xenografted with mouse B16F10 cells at 3.7 MBq, iv after 2 hrs by gamma-scintillation counting analysis; format: ADME, organism-based, B16-F10; conditions: in vivo; method in brief: as §1
[29] = test system: Brain; test: Biodistribution in brain of C57BL/6 mouse xenografted with mouse B16F10 cells at 3.7 MBq, iv after 1 hr by gamma-scintillation counting analysis; format: ADME, organism-based, B16-F10; conditions: in vivo; method in brief: as §2
[30] = Drug uptake in tumor of C57BL/6 mouse xenografted with mouse B16F10 cells at 3.7 MBq, iv after 1 hr by PET imaging analysis; format: ADME, organism-based, Neoplasm, B16-F10; conditions: in vivo; method in brief: as §3
[31] = test system: Nucleic Acid; test: Ratio of drug uptake in tumor to blood of C57BL/6 mouse xenografted with mouse B16F10 cells at 3.7 MBq, iv after 1 hr by gamma-scintillation counting analysis; format: ADME, organism-based, B16-F10; conditions: tumour; method in brief: as §1
[32] = test system: Mus musculus; test: Biodistribution in eye of C57BL/6 mouse xenografted with mouse B16F10 cells at 3.7 MBq, iv after 2 hrs by gamma-scintillation counting analysis; format: ADME, organism-based, B16-F10; conditions: in vivo; method in brief: as §2
[33] = test system: Mus musculus; test: Biodistribution in lungs of C57BL/6 mouse xenografted with mouse B16F10 cells at 3.7 MBq, iv after 1 hr by gamma-scintillation counting analysis; format: ADME, organism-based, Lung, B16-F10; conditions: in vivo; method in brief: as §2
[34] = test system: Liver; test: Biodistribution in liver of C57BL/6 mouse xenografted with mouse B16F10 cells at 3.7 MBq, iv after 1 hr by gamma-scintillation counting analysis; format: ADME, organism-based, B16-F10; conditions: in vivo; method in brief: as §2
[35] = test system: Brain; test: Biodistribution in brain of C57BL/6 mouse xenografted with mouse B16F10 cells at 3.7 MBq, iv after 2 hrs by gamma-scintillation counting analysis; format: ADME, organism-based, B16-F10; conditions: in vivo; method in brief: as §2
[36] = test system: Muscle tissue; test: Biodistribution in muscle of C57BL/6 mouse xenografted with mouse B16F10 cells at 3.7 MBq, iv after 2 hrs by gamma-scintillation counting analysis; format: ADME, organism-based, B16-F10; conditions: in vivo; method in brief: as §2
[37] = test system: Nucleic Acid; test: Ratio of drug uptake in tumor to muscle of C57BL/6 mouse xenografted with mouse B16F10 cells at 3.7 MBq, iv after 1 hr by gamma-scintillation counting analysis; format: ADME, organism-based, B16-F10; conditions: in vivo; method in brief: as §1
[38] = test system: Nucleic Acid; test: Ratio of drug uptake in tumor to muscle of C57BL/6 mouse xenografted with mouse B16F10 cells at 3.7 MBq, iv after 2 hrs by gamma-scintillation counting analysis; format: ADME, organism-based, B16-F10; conditions: in vivo; method in brief: as §1
[39] = test system: Heart; test: Biodistribution in heart of C57BL/6 mouse xenografted with mouse B16F10 cells at 3.7 MBq, iv after 2 hrs by gamma-scintillation counting analysis; format: ADME, organism-based, B16-F10; conditions: in vivo; method in brief: as §2
[40] = test system: Intestine; test: Biodistribution in intestine of C57BL/6 mouse xenografted with mouse B16F10 cells at 3.7 MBq, iv after 2 hrs by gamma-scintillation counting analysis; format: ADME, organism-based, B16-F10; conditions: in vivo; method in brief: as §2
[41] = test system: Stomach; test: Biodistribution in stomach of C57BL/6 mouse xenografted with mouse B16F10 cells at 3.7 MBq, iv after 1 hr by gamma-scintillation counting analysis; format: ADME, organism-based, B16-F10; conditions: in vivo; method in brief: as §2

Ratio [1]: 9.46
Ratio [2]: 8.81
Drug uptake [3]: 11.29 % ID/g
Drug uptake [4]: 0.63 % ID/g
Drug uptake [5]: 0.6 % ID/g
Drug uptake [6]: 1.06 % ID/g
Drug uptake [7]: 0.59 % ID/g
Drug uptake [8]: 1.64 % ID/g
Drug uptake [9]: 0.69 % ID/g
Drug uptake [10]: 1.41 % ID/g
Drug uptake [11]: 0.33 % ID/g
Drug uptake [12]: 1.34 % ID/g
Drug uptake [13]: 8.66 % ID/g
Drug uptake [14]: 0.73 % ID/g
Drug uptake [15]: 0.31 % ID/g
Drug uptake [16]: 0.6 % ID/g
Drug uptake [17]: 9.52 % ID/g
Drug uptake [18]: 0.15 % ID/g
Drug uptake [19]: 10.27 % ID/g
Drug uptake [20]: 7.54 % ID/g
Drug uptake [21]: 9.73 % ID/g
Ratio [22]: 3.85
Drug uptake [23]: 0.44 % ID/g
Drug uptake [24]: 35.96 % ID/g
Drug uptake [25]: 2.28 % ID/g
Drug uptake [26]: 1.09 % ID/g
Ratio [27]: 44.33
Ratio [28]: 4.16
Drug uptake [29]: 0.49 % ID/g
Drug uptake [30]: 8.97 % ID/g
Ratio [31]: 28.32
Drug uptake [32]: 32.45 % ID/g
Drug uptake [33]: 0.88 % ID/g
Drug uptake [34]: 2.07 % ID/g
Drug uptake [35]: 0.24 % ID/g
Drug uptake [36]: 0.2 % ID/g
Ratio [37]: 13.12
Ratio [38]: 27.75
Drug uptake [39]: 0.37 % ID/g
Drug uptake [40]: 0.98 % ID/g
Drug uptake [41]: 2.24 % ID/g
SMILES: CCN(CC)CCNC(=O)c1cc([18F])ccn1
